From ChEMBL document CHEMBL5108090, “Structure-activity relationship study of PROTACs against hematopoietic prostaglandin D2 synthase” (RSC Med Chem, 2022)
The source made the active and inactive calls. The rule behind the calls is not given here.

What was measured:
[1] = molecular target: T1, Protein cereblon/Hematopoietic prostaglandin D synthase (Homo sapiens, UniProt O60760+Q96SW2); experiment: PROTAC activity at CRBN/H-PGDS in human KU812 cells assessed as reduction in A23187-stimulated PGD2 levels at 10 nM preincubated for 24 hrs followed by A23187 stimulation for 30 mins by ELISA analysis relative to control; type: cell-based; conditions: KU812 cell line, time 24.5 hrs
Summary of the method: (§1)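 KU812 cells (human CML; RPMI-1640, 10% FBS, penicillin–streptomycin) were treated with compound for 24 h. They were then stimulated with 5 μM calcium ionophore A23187 for 30 min. PGD2 in the culture medium was quantified by PGD2-MOX ELISA per the kit instructions.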
Target sequence in this assay (O60760 whole entry, looked up): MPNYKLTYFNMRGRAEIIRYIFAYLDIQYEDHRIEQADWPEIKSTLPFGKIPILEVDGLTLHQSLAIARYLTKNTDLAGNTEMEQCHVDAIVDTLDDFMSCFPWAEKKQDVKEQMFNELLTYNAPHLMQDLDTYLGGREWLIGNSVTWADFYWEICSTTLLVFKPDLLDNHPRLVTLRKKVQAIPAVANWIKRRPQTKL
Target sequence in this assay (Q96SW2 whole entry, looked up): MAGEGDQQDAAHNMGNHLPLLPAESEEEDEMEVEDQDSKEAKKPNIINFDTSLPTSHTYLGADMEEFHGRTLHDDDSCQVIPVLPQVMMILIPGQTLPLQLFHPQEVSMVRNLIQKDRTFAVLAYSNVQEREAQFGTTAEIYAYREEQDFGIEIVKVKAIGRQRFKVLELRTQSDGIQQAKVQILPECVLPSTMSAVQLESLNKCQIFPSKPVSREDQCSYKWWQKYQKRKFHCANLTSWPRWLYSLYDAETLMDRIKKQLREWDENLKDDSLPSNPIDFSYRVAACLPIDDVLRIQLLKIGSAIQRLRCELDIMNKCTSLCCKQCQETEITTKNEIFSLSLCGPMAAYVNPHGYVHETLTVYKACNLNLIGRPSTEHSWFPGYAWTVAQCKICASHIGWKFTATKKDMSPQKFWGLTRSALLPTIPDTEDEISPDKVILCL

[2] = molecular target: T1, Protein cereblon/Hematopoietic prostaglandin D synthase; experiment: PROTAC activity at CRBN/H-PGDS in human KU812 cells assessed as reduction in H-PGDS levels incubated for 24 hrs by Western blotting analysis; type: cell-based, KU812 cell line
Summary of the method: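 KU812 cells were incubated with a compound concentration series for 24 h. SDS lysates (equal protein) were blotted for H-PGDS and β-actin with ECL quantification. The H-PGDS/actin ratio was set relative to DMSO (100%); mean ± SEM, n = 3. DC50 came from a linear fit through the three points spanning 50% protein level.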
Target sequence in this assay (O60760 whole entry): as the sequence (O60760 whole entry, looked up) above
Target sequence in this assay (Q96SW2 whole entry): as the sequence (Q96SW2 whole entry, looked up) above

[3] = molecular target: T2, Hematopoietic prostaglandin D synthase (Homo sapiens, UniProt O60760); experiment: Binding affinity to recombinant human H-PGDS incubated for 1 hrs by competitive fluorescence polarization assay
Summary of the method: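 Competitive FP assay using a commercial kit. Recombinant human H-PGDS, glutathione and fluorescent probe in assay buffer. Compounds were added from DMSO stocks at final 2.50 μM to 2.44 nM (11 points), in triplicate, for 1 h at room temperature. Read at ex 470/em 530 nm in mP. IC50 is the concentration giving a 50% mP reduction, from a semi-log plot.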

[4] = molecular target: T2, Hematopoietic prostaglandin D synthase; experiment: Inhibition of H-PGDS in human KU812 cells assessed as reduction in A23187-stimulated PGD2 levels at 10 nM preincubated for 24 hrs followed by A23187 stimulation for 30 mins by ELISA analysis; type: cell-based; conditions: KU812 cell line, time 24.5 hrs; summary of the method: as §1
[5] = molecular target: T1, Protein cereblon/Hematopoietic prostaglandin D synthase; experiment: PROTAC activity at CRBN/H-PGDS in human KU812 cells assessed as reduction in H-PGDS levels at 1 nM incubated for 6 hrs by Western blotting analysis; type: cell-based; conditions: KU812 cell line
Summary of the method: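 KU812 cells were exposed to compound for 6 h, with MG132 or MLN7243 co-treatment or ligand competition in some arms. Lysates in SDS buffer were boiled and equal protein by BCA was run on SDS-PAGE. Blots used anti-H-PGDS and anti-β-actin with ECL detection. H-PGDS/β-actin was normalized to the DMSO control (100%); mean ± SEM, n = 3.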
Target sequence in this assay (O60760 whole entry, looked up): as the sequence (O60760 whole entry, looked up) above
Target sequence in this assay (Q96SW2 whole entry, looked up): as the sequence (Q96SW2 whole entry, looked up) above

T2 sequence (O60760 whole entry): as the sequence (O60760 whole entry, looked up) above

Structure (SMILES) | Activity [1] | DC50 [2] [nM] | IC50 [3] [nM] | inhibition [4] | Activity [5]
Cn1cccc1C(=O)N1CCN(C(=O)Nc2ccc(N3CCC(C(=O)N4CCN(c5cccc6c5C(=O)N(C5CCC(=O)NC5=O)C6=O)CC4)CC3)cc2)CC1 (configuration not stated) | Active | 0.0714 | 78.1 |  | 
Cn1cccc1C(=O)N1CCN(C(=O)Nc2ccc(N3CCC(C(=O)N4CCOCC4)CC3)cc2)CC1 |  |  | 134 | Active | 
O=C(Nc1ccc(N2CCC(C(=O)N3CCOCC3)CC2)cc1)c1cnc(Oc2ccccc2)nc1 |  |  | 211 | Active | 
O=C1CCC(N2C(=O)c3ccc(N4CCN(C(=O)C5CCN(c6ccc(NC(=O)c7cnc(Oc8ccccc8)nc7)cc6)CC5)CC4)cc3C2=O)C(=O)N1 (configuration not stated) | Active | 0.0276 | 196 |  | Active
O=C1CCC(N2C(=O)c3cccc(N4CCN(C(=O)C5CCN(c6ccc(NC(=O)c7cnc(Oc8ccccc8)nc7)cc6)CC5)CC4)c3C2=O)C(=O)N1 (configuration not stated) | Active | 0.0187 | 116 |  | 
Cn1cccc1C(=O)N1CCN(C(=O)Nc2ccc(N3CCC(C(=O)N4CCN(c5ccc6c(c5)C(=O)N(C5CCC(=O)NC5=O)C6=O)CC4)CC3)cc2)CC1 (configuration not stated) | Active | 0.0238 | 124 |  | 
